Data set [1] concerns Sarcoma-180. As to the kind of experiment: Antitumor activity against mouse Sarcoma 180 cells allografted in Swiss mouse assessed as cure at 150 mg/kg, ip three doses were given at 24 hrs interval starting 24 hrs after allograft injection measured after 60 days. Format: functional, organism-based. Also noted: dose 150 mg/kg. The essentials: (§1)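 Swiss mice given 10^6 ascitic sarcoma 180 cells ip. Starting 24 h later, three ip doses were given 24 h apart. Controls got isotonic salt solution on the same schedule. A cure was a mouse alive with no evidence of cancer cells 60 days after cell injection, reported per 6 mice.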

The subject of data set [2] is Sarcoma-180. As to the kind of experiment: Antitumor activity against mouse Sarcoma 180 cells allografted in Swiss mouse assessed as survival at 150 mg/kg, ip three doses were given at 24 hrs interval starting 24 hrs after allograft injection measured after 5 days. Format: functional, organism-based. Details: dose 150 mg/kg. Put shortly: (§2)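 Swiss mice were injected ip with 10^6 ascitic sarcoma 180 cells. Three daily ip doses followed, the first 24 h after cell injection. The read-out was the number of mice surviving at 5 days, out of 6 treated.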

Data set [3] is described as follows: Acute toxicity in single ip dosed Swiss mouse assessed as death up to 5 days. Format: organism-based. The settings on record: in vivo. Put shortly: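 Male Swiss mice given one ip dose. LD50 taken as the single dose killing 50% of animals within 5 days.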
The nature of data set [4]: Redox potential of the compound in alcohol-water solution. The settings on record: buffer.
Data set [5] has as its system Sarcoma-180. As to the kind of experiment: Antitumor activity against mouse Sarcoma 180 cells allografted in Swiss mouse at 150 mg/kg, ip three doses were given at 24 hrs interval starting 24 hrs after allograft injection relative to control. Format: functional. The settings on record: route intraperitoneal. Put shortly:
(§3)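 Swiss mice received 10^6 ascitic sarcoma 180 cells ip, then three ip doses 24 h apart starting at 24 h. Controls got isotonic salt solution on the same schedule. T/C% is mean survival time of treated over controls (6 mice per group).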

Data set [6] relates to Sarcoma-180. Nature of the data set: Antitumor activity against mouse Sarcoma 180 cells allografted in Swiss mouse assessed as weight gain at 150 mg/kg, ip three doses were given at 24 hrs interval starting 24 hrs after allograft injection measured after 3 days relative to control. Format: functional. The settings on record: route intraperitoneal. Put shortly:
(§4)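 Ascitic sarcoma 180 model in Swiss mice: 10^6 cells ip, then three ip doses at 24-h intervals beginning 24 h later. Mice were weighed 1 day after cell injection and again 3 days later (24 h after the third dose). Percent weight gain of treated mice was compared with saline-treated controls on the same schedule.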

Data set [7] deals with Sarcoma-180. Nature of the data set: Antitumor activity against mouse Sarcoma 180 cells allografted in Swiss mouse assessed as survival time at 150 mg/kg, ip three doses were given at 24 hrs interval starting 24 hrs after allograft injection relative to control. Format: functional. The settings on record: route intraperitoneal. The essentials:
(§5)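 Swiss mice inoculated ip with 10^6 ascitic sarcoma 180 cells. Compound given ip daily ×3 at 24-h intervals, starting 24 h after inoculation. Controls received isotonic saline on the same schedule; 6 mice per group. Mice alive at 60 days counted as 60 days in mean survival (±SD).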

Data set [8] concerns Sarcoma-180. As to the kind of experiment: Antitumor activity against mouse Sarcoma 180 cells allografted in Swiss mouse assessed as survival time at 20 mg/kg, ip three doses were given at 24 hrs interval starting 24 hrs after allograft injection relative to control. The settings on record: route intraperitoneal. Format: functional. Put shortly:
as §5

Data set [9] concerns Sarcoma-180. Nature of the data set: Antitumor activity against mouse Sarcoma 180 cells allografted in Swiss mouse assessed as cure at 20 mg/kg, ip three doses were given at 24 hrs interval starting 24 hrs after allograft injection measured after 60 days. Format: functional, organism-based. Details: dose 20 mg/kg. The essentials:
as §1

The nature of data set [10]: Half life of the compound in water at pH 7 at 25 degC by spectrophotometry. Format: physicochemical. The essentials:
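Compound dissolved in absolute ethanol, then diluted into 0.01 M Tris buffer brought to pH 7 with HCl, 25 °C. Absorbance at λmax followed over hours or days; log absorbance vs time fitted by least squares, rate constant and half-time taken from the slope.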

Data set [11] concerns Sarcoma-180. As to the kind of experiment: Antitumor activity against mouse Sarcoma 180 cells allografted in Swiss mouse at 20 mg/kg, ip three doses were given at 24 hrs interval starting 24 hrs after allograft injection relative to control. Format: functional. The settings on record: route intraperitoneal. The essentials: as §3
The test system of data set [12] is Sarcoma-180. As to the kind of experiment: Antitumor activity against mouse Sarcoma 180 cells allografted in Swiss mouse assessed as weight gain at 20 mg/kg, ip three doses were given at 24 hrs interval starting 24 hrs after allograft injection measured after 3 days relative to control. The settings on record: route intraperitoneal. Format: functional. The essentials: as §4

Data set [13] deals with Sarcoma-180. As to the kind of experiment: Antitumor activity against mouse Sarcoma 180 cells allografted in Swiss mouse assessed as survival at 20 mg/kg, ip three doses were given at 24 hrs interval starting 24 hrs after allograft injection measured after 5 days. Format: functional, organism-based. Also noted: dose 20 mg/kg. Put shortly: as §2
For data set [14], the system named is Sarcoma-180. As to the kind of experiment: Antitumor activity against mouse Sarcoma 180 cells allografted in Swiss mouse at 3 mg/kg, ip three doses were given at 24 hrs interval starting 24 hrs after allograft injection relative to control. Format: functional. The settings on record: route intraperitoneal. The essentials: as §3
Data set [15] concerns Sarcoma-180. Nature of the data set: Antitumor activity against mouse Sarcoma 180 cells allografted in Swiss mouse assessed as survival time at 3 mg/kg, ip three doses were given at 24 hrs interval starting 24 hrs after allograft injection relative to control. Format: functional. The settings on record: route intraperitoneal. Put shortly:
as §5

The subject of data set [16] is Sarcoma-180. As to the kind of experiment: Antitumor activity against mouse Sarcoma 180 cells allografted in Swiss mouse assessed as survival at 3 mg/kg, ip three doses were given at 24 hrs interval starting 24 hrs after allograft injection measured after 5 days. Also noted: dose 3 mg/kg. Format: functional, organism-based. The essentials: as §2
The subject of data set [17] is Sarcoma-180. Nature of the data set: Antitumor activity against mouse Sarcoma 180 cells allografted in Swiss mouse assessed as weight gain at 3 mg/kg, ip three doses were given at 24 hrs interval starting 24 hrs after allograft injection measured after 3 days relative to control. Format: functional. The settings on record: route intraperitoneal. The essentials:
as §4

For orientation: LD50 means the dose expected to kill half of the subjects tested. The T/C is the ratio of treated to control. By half-life is commonly meant the time needed for the level to fall by half in the phase considered. Higher therefore signals slow decline.

Molecules are shown by their SMILES. Activity calls are given as the source filed them.

For the molecule `O=C1C=C/C(=N/O)C(Br)=C1`, in the data set with Sarcoma-180 [1], the outcome was inactive. Moreover, the outcome with Sarcoma-180 [2] was Active. Moreover, the LD50 at 120 h in data set [3] came to 1090 mg/kg. The same molecule displayed a Redox potential in data set [4] of 0.532 V. This molecule came in with a T/C in the data set on Sarcoma-180 [5] of 158%. Moreover, the Activity in the data set with Sarcoma-180 [6] was 6.4%. Also, the Survival in the data set on Sarcoma-180 [7] stood at 18.2 days.

For the molecule `CN(C)c1ccc(/N=C2/C=CC(=O)C(Cl)=C2)cc1`, the Survival in the data set on Sarcoma-180 [8] came out at 33.3 days. In addition, the result in the data set with Sarcoma-180 [9] was inactive. The molecule also had a half-life in data set [10] of 19.9 days. For the same molecule, the T/C with Sarcoma-180 [11] is reported as 256%. Further, the LD50 at 120 h in [3] came to 100 mg/kg. In the data set on Sarcoma-180 [12], the Activity came to 9%. For the same molecule, the outcome in the data set on Sarcoma-180 [13] was Active. This molecule came in with a Redox potential in [4] of 0.658 V.

As for `O=C1C=CC(=NO)C=C1`, in the data set on Sarcoma-180 [1], the result was inactive. Moreover, the result with Sarcoma-180 [2] was Active. In addition, the LD50 at 120 h in data set [3] worked out at 260 mg/kg. The Redox potential in data set [4] is 0.544 V. The molecule also returned a T/C with Sarcoma-180 [5] of 135%. In addition, the Activity in the data set on Sarcoma-180 [6] was -5.2%. For the same molecule, the Survival in the data set on Sarcoma-180 [7] was found to be 17.8 days.

For the molecule `CC(=O)Oc1ccc(N=C2C=CC(=O)C=C2)cc1`, the Survival in the data set with Sarcoma-180 [8] came out at 19.2 days. Also, in the data set on Sarcoma-180 [9], the result was inactive. In addition, in the data set on Sarcoma-180 [11], the T/C is 130%. Besides, the LD50 at 120 h in data set [3] worked out at 90 mg/kg. Further, the Activity in the data set with Sarcoma-180 [12] is reported as -1.5%. For the same molecule, in the data set with Sarcoma-180 [13], the result was Active. Besides, the Redox potential in data set [4] is on record as 0.633 V.

Molecule `CC(=O)NC1=C/C(=N\c2ccc(N(C)C)cc2)C=CC1=O` registered a T/C with Sarcoma-180 [14] of 194%. The Survival in the data set with Sarcoma-180 [15] stood at 26.8 days. Further, the result in the data set with Sarcoma-180 [16] was Active. Moreover, the Activity with Sarcoma-180 [17] stood at 4.3%. In addition, the LD50 at 120 h in [3] turned out to be 70 mg/kg. The same molecule yielded a Redox potential in data set [4] of 0.58 V.

The values are drawn from ChEMBL document CHEMBL3271988, “Nitrogen analogues of 1,4-benzoquinones. Activities against the ascitic sarcoma 180 of mice” (J Med Chem, 1978).
